Results reported in ChEMBL document CHEMBL2046415, “Double protein knockdown of cIAP1 and CRABP-II using a hybrid molecule consisting of ATRA and IAPs antagonist” (2012).
Activity calls are given as the source filed them. The calls are words filed in the database; no cut-off is given here. Square brackets hold non-standard residues; d marks the D form. Peptide text beside a SMILES is read from it. Dip = N[C@H](C(=O)O)C(c1ccccc1)c1ccccc1; Chg = N[C@H](C(=O)O)C1CCCCC1; NMeA = CN[C@@H](C)C(=O)O

What was measured:
[1] = test system: HT-1080; assay: Activation of proteasome in human HT1080 cells expressing FLAG-tagged cIAP1 assessed as induction of cIAP1 protein degradation at 10 uM after 6 hrs by Western blot analysis
[2] = test system: HT-1080; assay: Activation of proteasome in human HT1080 cells expressing FLAG-tagged cIAP1 assessed as induction of CRABP-2 protein degradation at 10 uM after 6 hrs by Western blot analysis
[3] = test system: IMR-32; assay: Activation of proteasome in human IMR32 cells assessed as induction of cIAP1 and CRABP-2 protein degradation at 3 to 30 uM after 24 hrs by Western blot analysis
[4] = test system: IMR-32; assay: Induction of apoptosis in human IMR32 cells assessed as activation of caspase 3/7 after 24 hrs relative to control; format: functional
How it was run: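 IMR-32 cells exposed to compounds for 24 h; caspase 3/7 activity expressed as fold increase over untreated control; values are means of triplicate determinations.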

[5] = test system: HT-1080; assay: Induction of cIAP1 protein degradation in human HT1080 cells at 0.1 to 10 uM after 6 hrs by Western blot analysis; format: functional, cell-based
[6] = test system: HT-1080; assay: Activation of proteasome in human HT1080 cells expressing FLAG-tagged cIAP1 assessed as induction of cIAP1 and CRABP-2 protein degradation at 0.1 to 10 uM after 6 hrs by Western blot analysis
[7] = test system: IMR-32; assay: Antiproliferative activity against human IMR32 cells assessed as reduction of cell number at 30 uM after 24 to 72 hrs; format: functional, cell-based
[8] = test system: HT-1080; assay: Activation of proteasome in human HT1080 cells expressing FLAG-tagged cIAP1 assessed as induction of cIAP1 and CRABP-2 protein degradation after 6 hrs by Western blot analysis
[9] = test system: HT-1080; assay: Activation of proteasome in human HT1080 cells expressing FLAG-tagged cIAP1 assessed as induction of cIAP1 and CRABP-2 protein degradation at 10 uM after 6 hrs by Western blot analysis in presence of proteasome inhibitor MG132
How it was run: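 Compound exposure 6 h; proteasome inhibitor MG132 (10) added to the culture 30 min before compound; cIAP1 and CRABP-II levels then read by Western blot.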

[10] = biological target: T1, Retinoic acid receptor alpha (Homo sapiens) (UniProt P10276); assay: Induction of RARalpha degradation
T1 sequence (whole entry): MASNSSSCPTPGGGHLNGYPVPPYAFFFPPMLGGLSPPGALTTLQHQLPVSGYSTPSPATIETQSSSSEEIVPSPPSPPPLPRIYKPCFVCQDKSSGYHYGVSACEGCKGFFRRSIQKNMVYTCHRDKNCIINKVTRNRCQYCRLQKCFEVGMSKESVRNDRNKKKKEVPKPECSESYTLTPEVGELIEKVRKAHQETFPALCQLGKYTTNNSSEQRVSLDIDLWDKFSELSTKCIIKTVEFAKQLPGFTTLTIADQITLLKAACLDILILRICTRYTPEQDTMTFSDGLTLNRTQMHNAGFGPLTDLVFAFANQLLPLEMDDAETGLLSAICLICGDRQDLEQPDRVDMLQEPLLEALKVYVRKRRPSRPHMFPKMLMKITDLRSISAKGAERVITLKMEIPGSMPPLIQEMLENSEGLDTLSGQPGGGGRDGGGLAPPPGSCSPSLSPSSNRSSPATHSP

Row | Compound | Activity [1] | Activity [2] | Activity [3] | fold change (FC) [4] | Activity [5] | Activity [7] | also measured
1 | CC1=C(/C=C/C(C)=C/C=C/C(C)=C/C(=O)O)C(C)(C)CCC1 | inactive | inactive |  |  |  |  | 
2 | CC1=C(/C=C/C(C)=C/C=C/C(C)=C/C(=O)O)C(C)(C)CC/C1=N\OCC(=O)NCCOCCOCCNC(=O)[C@H](CC(C)C)NC(=O)[C@@H](O)[C@H](N)Cc1ccccc1 |  |  | Active | 1.84 |  |  | 
3 | CN[C@@H](C)C(=O)N[C@H](C(=O)N1CCC[C@H]1C(=O)N[C@H](C(=O)OC)C(c1ccccc1)c1ccccc1)C1CCCCC1 (H-[NMeA][Chg]P[Dip]-OMe) | Active | inactive |  |  | Active |  | 
4 | CC1=C(/C=C/C(C)=C/C=C/C(C)=C/C(=O)O)C(C)(C)CC/C1=N\OCC(=O)NCCOCCOCCOC(=O)[C@H](CC(C)C)NC(=O)[C@@H](O)[C@H](N)Cc1ccccc1 |  |  | Active | 3.61 |  | Active | Activity [6]: Active
5 | COC(=O)[C@H](CC(C)C)NC(=O)[C@@H](O)[C@H](N)Cc1ccccc1 |  |  |  |  | Active |  | 
6 | CN[C@@H](C)C(=O)N[C@H](C(=O)N1CCC[C@H]1C(=O)N[C@H](C(=O)NCCOCCOCCNC(=O)CO/N=C1\CCC(C)(C)C(/C=C/C(C)=C/C=C/C(C)=C/C(=O)O)=C1C)C(c1ccccc1)c1ccccc1)C1CCCCC1 | Active |  | Active | 4.44 |  | Active | Activity [8]: Dose-dependent effect; Activity [9]: inactive; Activity [10]: inactive
